TAAR1 agonist: agonists of human TAAR1; Q96RJ0; AID 624467; activation, % at 3 µM; CHO RD-HGA16 TAAR1, Fluo-8 calcium fluorescence; vehicle wells 0%, saturating PEA agonist 100%; 0.99% of 360,000 active;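 active = activation above the mean activation of all test compounds in the run plus 3 SD, cut at about 38% in these data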
Target sequence (Q96RJ0 whole entry, looked up): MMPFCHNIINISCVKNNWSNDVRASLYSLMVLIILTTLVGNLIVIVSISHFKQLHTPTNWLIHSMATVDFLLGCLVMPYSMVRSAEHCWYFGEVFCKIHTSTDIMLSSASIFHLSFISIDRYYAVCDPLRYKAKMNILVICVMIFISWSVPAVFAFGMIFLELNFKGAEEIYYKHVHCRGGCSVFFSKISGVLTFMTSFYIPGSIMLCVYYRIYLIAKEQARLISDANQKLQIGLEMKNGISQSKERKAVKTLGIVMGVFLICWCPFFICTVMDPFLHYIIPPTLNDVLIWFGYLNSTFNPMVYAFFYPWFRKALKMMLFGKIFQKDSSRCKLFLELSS
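Test system: RD-HGA16 (CHO) cells co-expressing Gα16 and hTAAR1; dosing: one-point dosing at 3 µM (nominal); timing: 17-24 h seeding, 75 min 37 °C dye, 30 min RT; signal: kinetic Fluo-8 calcium fluorescence; read-out basis: % activation relative to PEA EC100 response; controls: DMSO and PEA EC100; replicates: n 1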
OXTR ag: activates the human oxytocin receptor; P30559; CHO-OTR cells, Fluo-8 calcium fluorescence; normalized: DMSO 0%, oxytocin 100%; activation, % at 3 µM; 0.32% of 320,000 active; AID 2435;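 active = activation above the mean of all tested compounds plus 3 SD, cutoff set per screening run, cut at about 20% in these data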;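 also: peak over basal fluorescence ratio from a 100 s FLIPR kinetic read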
OXTR potentiate: potentiates the human oxytocin receptor response. CHO-OTR cells, Fluo-8 calcium fluorescence, potentiator mode; 0% = oxytocin EC15, 100% = EC100. activation, % at 3 µM. 0.061% of 320,000 active. AID 2445;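 active = activation above that plate's cutoff, the mean activation of tested compounds plus 3 SD, cut at about 6.6% in these data, passing the limit was not always enough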
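Dosing: Single dose, 3.0 µM nominal final compound concentration | Material: Human OTR in CHO cells | Technique: Kinetic Fluo-8 calcium fluorescence | Benchmarks: EC15 oxytocin alone as 0%, 75 nM oxytocin as 100% | Probe or stimulus: Oxytocin at about EC15, sub-maximal agonist stimulus | Incubation: Compound 6 min at room temperature before oxytocin, 100 s read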
TAAR1 antag: human TAAR1 antagonism. Q96RJ0. CHO RD-HGA16 TAAR1, Fluo-8 calcium fluorescence, antagonist. inhibition, % at 3 µM. 1.5% of 360,000 active. AID 624466;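 active = inhibition above a per-plate cutoff, the mean inhibition of test compounds on that plate plus 3 SD, cut at about 49% in these data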
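Material: CHO RD-HGA16 cells bearing hTAAR1; compound dosing: one-point dosing, 3 µM nominal final; schedule: dye loading 75 min at 37 °C, then 30 min room temperature; measured by: calcium fluorescence with Fluo-8; control set: vehicle and agonist controls; replication: n of 1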
V1aR counter: activates human V1a receptor in oxytocin agonist counter-screen. P37288. CHO-V1R cells, Fluo-8 calcium fluorescence, agonist mode; 0% DMSO, 100% 3 nM vasopressin. activation, % at 3 µM. 0.25% of 320,000 active. AID 2797;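 active = activation above the mean activation of all tested compounds plus 3 SD, per screening run, cut at about 20% in these data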;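 also: signal is peak over basal fluorescence ratio across a 100 second FLIPR read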
Target sequence (P37288 whole entry, looked up): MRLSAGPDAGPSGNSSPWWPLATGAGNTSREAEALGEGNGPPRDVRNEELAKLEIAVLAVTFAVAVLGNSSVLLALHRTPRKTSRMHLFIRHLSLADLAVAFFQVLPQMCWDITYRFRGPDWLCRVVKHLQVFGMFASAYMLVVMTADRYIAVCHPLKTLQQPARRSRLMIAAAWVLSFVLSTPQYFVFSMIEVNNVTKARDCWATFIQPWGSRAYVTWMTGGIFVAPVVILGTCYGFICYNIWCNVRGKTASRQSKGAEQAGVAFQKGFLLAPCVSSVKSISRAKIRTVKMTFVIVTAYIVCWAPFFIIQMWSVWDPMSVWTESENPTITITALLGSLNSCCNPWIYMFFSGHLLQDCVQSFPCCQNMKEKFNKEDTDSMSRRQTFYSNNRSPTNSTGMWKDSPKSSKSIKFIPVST
Of the large screens only hits and unclear results are named; the others gave an inactive call. The list is not random: actives were taken first. Their share in the collection is about 2.3%.

C=CCCC1CN(Cc2ccc(OC)cc2)S(=O)(=O)c2c(NCc3cc(OC)c(OC)c(OC)c3)cccc2O1 (stereo not drawn)	none (no result: OXTR ag, OXTR potentiate, V1aR counter)
O=[N+]([O-])c1ccc(Oc2ccc(S(=O)(=O)Nc3ccccc3)cc2)cc1	OXTR ag 31, V1aR counter 22 (no result: TAAR1 agonist, TAAR1 antag)
O=C1[C@H]2[C@@H](c3ccccc3)N[C@]3(CCCN(Cc4ccc(C(F)(F)F)cc4)C3=O)[C@H]2C(=O)N1Cc1ccccc1	TAAR1 antag 50 (no result: OXTR ag, OXTR potentiate, V1aR counter)
CN1CCC(Oc2ccc(Sc3ccccc3)cc2)CC1	OXTR ag 22
COc1cccc(-c2c(C(=O)N/N=C/c3ccncc3)nnn2-c2nonc2N)c1	none
COc1ccnc(Oc2ccccc2)c1C(=O)N/C=N/OCc1ccccc1	none
Cc1ccc(Cn2c(=N)n(CC(O)COc3ccccc3)c3ccccc32)cc1 (stereo not drawn)	OXTR ag 28, V1aR counter 28
Nc1nc(Nc2ccccc2F)sc1C(=O)c1ccccc1	TAAR1 agonist 48
O=C(Nc1ccc(N2CCOCC2)cc1)Nc1ccc2nc(-c3ccco3)c(-c3ccco3)nc2c1	TAAR1 antag 49
CC(C)(C)[C@H]1COC(=O)[C@@H](Cc2ccc(F)cc2)C/C=C\C[C@@H](CC(=O)N[C@H](CO)Cc2ccccc2)C(=O)N1	none
CCOc1cc(N2CCOCC2)c(OCC)cc1NC(=O)c1cc(-c2ccco2)nc2ccccc12	TAAR1 antag 71
O=C(Nc1ccncc1)c1cccc(F)c1	none
OCc1cccc(-c2cnc3c(Nc4cccc(OC(F)(F)C(F)F)c4)nccn23)c1	TAAR1 antag 60 (no result: OXTR ag, OXTR potentiate, V1aR counter)
Cc1cccc(N2CCN(C(=O)c3ccc(CS(=O)(=O)c4ccccc4C)o3)CC2C)c1 (stereo not drawn)	TAAR1 antag 50
CC1CCCC(C)N1S(=O)(=O)c1ccc(Cl)cc1 (stereo not drawn)	none
CCN(C[C@H]1N[C@@](CC)(C(=O)OC)[C@H]2C(=O)N(Cc3ccccc3)C(=O)[C@@H]12)C(=O)c1ccc(C(C)(C)C)cc1	TAAR1 antag 54
COc1cccc(/C=N/n2c(-c3ccco3)nc3ccccc3c2=O)c1	TAAR1 antag 49
Cc1cccc(CCNC(=O)C2CCC(=O)N(Cc3ccccc3F)C2)n1 (stereo not drawn)	none
CN(CC1CCOCC1)C(=O)CC1C(=O)NCCN1Cc1cccc(Oc2ccccc2)c1 (stereo not drawn)	none
C[C@@H](C(=O)NCc1ccccc1)[C@H]1C[C@]1(C)[C@H](NC(=O)OCc1ccccc1)c1ccccc1	TAAR1 antag 62
COC(=O)C1=C(C)N(Cc2cccc(C(F)(F)F)c2)C(=NCc2ccc(OC)cc2)NC1c1ccc(Cl)cc1 (stereo not drawn)	none (no result: OXTR ag, OXTR potentiate, V1aR counter)
CCOC(=O)c1sc(NC(=O)c2cc(-c3ccccc3C)nc3ccccc23)c(C#N)c1C	none
COC(=O)[C@]12CCCCC=C1N(Cc1ccco1)C(=O)[C@H](CC(=O)NCc1ccc(OC)c(OC)c1)C2	none (no result: OXTR ag, OXTR potentiate, V1aR counter)
COc1cc(OC)cc(C(=O)N[C@H](C(=O)NCc2ccccc2)C(C)C)c1	none
CCOc1ccc(-c2nc(CSCC(=O)N3CCN(c4cccc(OC)c4)CC3)c(C)o2)cc1	TAAR1 antag 51
COc1ccc(N2CCN(C(=O)C3CCN(S(=O)(=O)c4ccc5c(c4)CC(C)N5C(=O)C4CC4)CC3)CC2)cc1 (stereo not drawn)	none (no result: OXTR ag, OXTR potentiate, V1aR counter)
COc1cc(-c2cc(C(=O)Nc3cc(S(=O)(=O)N4CCOCC4)ccc3O)c3ccccc3n2)cc(OC)c1OC	TAAR1 antag 51
Cc1cccc(C)c1NC(=O)C(=O)NCCc1c[nH]c2ccccc12	TAAR1 agonist 46
COc1ccccc1NC(=O)Nc1nc(CC(=O)Nc2ccc(OC)c(OC)c2)cs1	TAAR1 antag 49
Cc1ccc2c(c1C)-c1c(ccc(C)c1C)C(=O)C2=O	TAAR1 antag 62 (no result: OXTR ag, OXTR potentiate, V1aR counter)
C#CCOCCOCCOCCNc1nc(N2CCN(C(=O)CCCCCCCCCCNC(=O)[C@H](CCCCN)n3cc(CCO)nn3)CC2)nc(N2CCN(C(=O)CCCCCCCCCCNC(=O)[C@H](CCCCN)n3cc(C[C@@H](C)CC)nn3)CC2)n1	V1aR counter 25 (no result: TAAR1 agonist, TAAR1 antag)
Cc1ccc(C)c(OCC(=O)N/N=C/c2c(C)nn(-c3ccccc3)c2Cl)c1	TAAR1 antag 53
Cc1cccc(NS(=O)(=O)c2ccc(C(=O)NCC(c3ccccc3)N(C)C)cc2)c1C (stereo not drawn)	TAAR1 agonist 43 (no result: OXTR ag, OXTR potentiate, V1aR counter)
CC(C)CNc1ccc2c(c1)OC[C@H](C)NS2(=O)=O	none (no result: OXTR ag, OXTR potentiate, V1aR counter)
Cc1ccc(-c2nnc(SCC(=O)N/N=C/c3ccccc3C(=O)O)n2-c2ccc(Cl)cc2)cc1	none
COc1ccc(/C=N\NC(=O)c2ccc(F)cc2)cc1COc1cc(F)ccc1[N+](=O)[O-]	TAAR1 antag 53 (no result: OXTR ag, OXTR potentiate, V1aR counter)
COc1ccc(-c2cc(C(=O)Nc3cc(S(N)(=O)=O)ccc3C)c3ccccc3n2)cc1OC	none
CC(=NC(C)C)C1=C(O)C(C)OC1=O (stereo not drawn)	none
CC(=O)c1ccc(N2CCN(C(=O)c3cc4c(C)nc5ccccc5c4o3)CC2)cc1	none
CCCCCC(=O)N1C[C@@H](O)[C@H](n2cc(COC(=O)c3ccccc3)nn2)C[C@@H]1c1ccccc1	none (no result: OXTR ag, OXTR potentiate, V1aR counter)
CC1Sc2ccc(S(=O)(=O)CCC(=O)N3CCN(c4cccc(Cl)c4)CC3)cc2NC1=O (stereo not drawn)	TAAR1 antag 50
CC(=O)c1ccc2ccccc2c1OC(=O)c1ccncc1	none (no result: OXTR ag, OXTR potentiate, V1aR counter)
CC(C)=CCc1c(O)ccc2c1OC(c1ccc(O)c(O)c1)CC2=O (stereo not drawn)	TAAR1 antag 57
CCOc1cc(CNCc2ccccc2)ccc1OCc1ccc(Cl)cc1	TAAR1 agonist 48, OXTR ag 26, V1aR counter 28
COc1cc2cc(C(=O)NCCc3c[nH]c4ccccc34)c(N)nc2cc1OC	TAAR1 agonist 52, TAAR1 antag 70 (no result: OXTR ag, OXTR potentiate, V1aR counter)
Cc1cccc(N2CCN(C(=O)c3ccccn3)CC2C)c1 (stereo not drawn)	none
CC(C)NS(=O)(=O)c1ccc(OCC(=O)Nc2ccc3c(c2)OCO3)c(Cl)c1	none
CC(C)(C)c1ccc(C(=O)Nc2cccc(-n3cnnn3)c2)cc1	TAAR1 antag 58
C[C@@H]1CNCCN1c1ccc(N2CCN(Cc3ccccc3)[C@@H](C)C2)c(C#N)c1	none (no result: OXTR ag, OXTR potentiate, V1aR counter)
C[C@@H]1CN([C@@H](C)CO)C(=O)CCCn2cc(nn2)CO[C@H]1CN(C)C(=O)Nc1ccc2c(c1)OCO2	none (no result: OXTR ag, OXTR potentiate, V1aR counter)
O=C(N[C@@H](Cc1cccnc1)C(=O)N1CCC[C@H]1C(=O)NCCc1ccccc1Cl)c1ccco1	none (no result: OXTR ag, OXTR potentiate, V1aR counter)
COc1ccc(C)cc1S(=O)(=O)NCC(c1ccc2c(c1)OCO2)N1CCOCC1 (stereo not drawn)	none
